Data reported in ChEMBL document CHEMBL4266061, “Discovery of 4-Azaindole Inhibitors of TGFβRI as Immuno-oncology Agents” (ACS Med Chem Lett, 2018).

How the values were obtained:
Mus musculus = test: Toxicity in C57/BL6 mouse xenografted with mouse MC38 cells assessed as body weight loss at 25 to 50 mg/kg, po qd for 28 days measured twice weekly; assay type: organism-based; details: in vivo, 672 h
Summary of the method: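 Nine C57/BL6 mice per group were injected subcutaneously with 1 × 10^6 MC38 cells. Tumors were measured on day 6, then mice were randomized. Compound was given orally every day for 28 days, alone or with anti-PD-1 antibody (IP every 4 days, three doses). Tumor volumes were measured twice weekly, and body weight loss (>5%) was monitored.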

[1] = Cmax in Balb/C mouse at 10 mg/kg, po qd; assay type: ADME, organism-based; design: dose 10 mg/kg, route oral; details: in vivo
Summary of the method: (§1)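 Compound given orally to mice. Plasma levels were followed over time, and Cmax, Tmax and AUC0–24 were taken from the plasma concentration–time profile.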

[2] = Metabolic stability in mouse liver microsomes assessed as parent compound remaining; assay type: ADME, microsome
[3] = Fraction unbound in human plasma; assay type: ADME, cell-free
[4] = Metabolic stability in human liver microsomes assessed as parent compound remaining; assay type: ADME, microsome
[5] = Fraction unbound in mouse plasma; assay type: ADME, cell-free
[6] = Metabolic stability in rat liver microsomes assessed as parent compound remaining; assay type: ADME, microsome
[7] = AUC (0 to 24 hrs) in Balb/C mouse at 10 mg/kg, po qd; assay type: ADME, organism-based; design: time < 24 hr, dose 10 mg/kg, route oral; details: in vivo; summary of the method: as §1
[8] = Fraction unbound in rat plasma; assay type: ADME, cell-free
[9] = Tmax in Balb/C mouse at 10 mg/kg, po qd; assay type: ADME, organism-based; details: in vivo; summary of the method: as §1
[10] = AUC (0 to 24 hrs) in Balb/C mouse at 50 mg/kg, po bid; assay type: ADME, organism-based; design: time < 24 hr, dose 50 mg/kg, route oral; details: in vivo; summary of the method: as §1
[11] = Tmax in Balb/C mouse at 50 mg/kg, po bid; assay type: ADME, organism-based; details: in vivo; summary of the method: as §1
[12] = Cmax in Balb/C mouse at 50 mg/kg, po bid; assay type: ADME, organism-based; design: dose 50 mg/kg, route oral; details: in vivo; summary of the method: as §1

Compound	Activity (Mus musculus) [%]	Cmax [1] [µM]	Stability [2] [%]	fraction unbound [3]	Stability [4] [%]	fraction unbound [5]	Stability [6] [%]	AUC at 24 h [7] [µM·h]	fraction unbound [8]	Tmax [9] [h]	AUC at 24 h [10] [µM·h]	Tmax [11] [h]	Cmax [12] [µM]
[2H]C([2H])([2H])Oc1ccc(-c2c(-c3ccnc(NC(C)=O)c3)[nH]c3cccnc23)nc1	< 5	5.3	74	0.24	96	0.12	89	19.5	0.25	1	–	–	–
CC(=O)Nc1cc(-c2[nH]c3cccnc3c2-c2cccc(C(F)F)n2)ccn1	–	–	66	0.09	60	0.05	85	–	0.18	–	14.1	1	7.4
